# TAAR1 agonist: agonists of human TAAR1; CHO RD-HGA16 TAAR1, Fluo-8 calcium fluorescence; vehicle wells 0%, saturating PEA agonist 100%; activation, % at 3 µM; hit rate 0.99% among 360,000;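 active = activation above the mean activation of all test compounds in the run plus 3 SD, cut at about 38% in these data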
#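 System: CHO RD-HGA16 cells carrying human TAAR1 plus Gα16; Incubation: 17-24 h seeding, 75 min 37 °C dye, 30 min RT; Measured by: Fluo-8 fluorescence, 5 s baseline then 140 s kinetic read; Control set: DMSO and PEA EC100; Replication: single well for each compound.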
# OX1R antag-1: human HCRTR1 antagonism | O43613 | CHO/OX1R cells, Fluo-8 calcium fluorescence, orexin A | inhibition, % at 5 µM | hit rate 0.43% among 330,000 | AID 434989;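 active = inhibition above its plate's threshold, mean inhibition of all tested compounds on the plate plus 3 SD, cut at about 37% in these data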;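 note: 0% = orexin A challenge wells and 100% = SB-334867-A antagonist wells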
# Target sequence (O43613 whole entry, looked up): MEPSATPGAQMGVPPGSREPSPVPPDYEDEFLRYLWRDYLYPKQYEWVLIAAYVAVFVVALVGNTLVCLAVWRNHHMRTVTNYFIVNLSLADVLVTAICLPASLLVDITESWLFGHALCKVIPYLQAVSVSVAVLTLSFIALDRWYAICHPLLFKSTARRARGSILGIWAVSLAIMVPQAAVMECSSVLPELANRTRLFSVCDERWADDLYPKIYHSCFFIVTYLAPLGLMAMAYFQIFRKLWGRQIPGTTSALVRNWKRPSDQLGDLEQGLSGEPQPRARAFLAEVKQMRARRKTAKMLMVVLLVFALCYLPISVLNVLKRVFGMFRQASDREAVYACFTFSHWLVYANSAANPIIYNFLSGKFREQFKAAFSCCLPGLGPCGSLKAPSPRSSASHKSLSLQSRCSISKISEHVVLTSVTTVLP
# OX1R antag-2: OX1R (human) antagonism; OX1R-expressing cells, FRET antagonist read-out; O43613; AID 485270; inhibition, % at 6.6 µM; hit rate 1.8% among 330,000; in the data active = inhibition mostly above about 38%, no sharp cut-off; inactive = mostly below about 40%;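 note: 0% = agonist challenge alone and 100% = reference antagonist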
# TAAR1 antag: antagonists of human TAAR1. inhibition, % at 3 µM. hit rate 1.5% among 360,000. Q96RJ0. CHO RD-HGA16 TAAR1, Fluo-8 calcium fluorescence, antagonist. AID 624466;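 active = inhibition above a per-plate cutoff, the mean inhibition of test compounds on that plate plus 3 SD, cut at about 49% in these data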;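 note: 0% = DMSO plus EC80 beta-PEA response and 100% = DMSO alone without agonist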
#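 System: CHO RD-HGA16 cells bearing hTAAR1. Reagent: EC80 β-phenethylamine stimulus. Schedule: seeding 17-24 h prior, 75-min 37 °C, 30-min RT dye loading. Signal: Fluo-8 intracellular calcium dye fluorescence, real-time kinetic reads. Read-out: % inhibition from peak post-agonist over basal fluorescence ratio. Benchmarks: vehicle wells and EC80 agonist wells. Replicates: n of 1.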
# CHO parental Ca: counter-screen for OX1R antagonists: effect in parental CHO cells | parental CHO-K1, ATP-induced calcium, Fluo-8 fluorescence | inhibition, % at 5.6 µM | hit rate 0.63% among 330,000;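 active = inhibition above that plate's mean sample inhibition plus 3 SD, cut at about 26% in these data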;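 note: 0% = ATP-challenged DMSO wells and 100% = DMSO wells without ATP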
#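 Measured by: calcium-sensitive Fluo-8 fluorescence / Test system: CHO parental line / Controls: ATP-challenged DMSO wells low, unchallenged DMSO wells high / Measure: % inhibition / Compound: single nominal dose of 5.6 µM per compound / Replicates: single well per compound, no replicates / Reagent: ATP as calcium-mobilizing challenge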
# GPR7 antag: blocks human GPR7 receptor signaling. P48145. GPR7-expressing cells, fluorescence antagonist assay. inhibition, % at 4.4 µM. hit rate 1.1% among 290,000; in the data active = inhibition above about 16%, passing the limit was not always enough;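 note: cells stimulated with the agonist NPW; 0% = agonist with vehicle and 100% = vehicle without agonist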
# Numbers without * were called inactive; x = no result shown. Sampled rows, rich in hits. Any-hit rate of the full collection: about 4.5%.
SMILES,TAAR1 agonist,OX1R antag-1,OX1R antag-2,TAAR1 antag,CHO parental Ca,GPR7 antag
COc1ccc(OC)c(-c2nc(C(=O)NCC3CCCO3)cc3c2[nH]c2ccccc23)c1 (centres undefined),1,-37,20,39,-18,-2
COc1ccc(C(N)c2csc(Nc3cc(Oc4ccccc4)ncn3)n2)cc1 (centres undefined),38*,x,x,30,x,x
CCOC(=O)C1CCC(=O)C1 (centres undefined),1,x,x,-7,x,x
Cc1ccc([C@@H]2CC=C(C(=O)O)[C@H](c3ccccc3)N2S(=O)(=O)c2ccccc2C)cc1,2,33,54*,8,-15,x
Cc1cc(C)c[n+](-c2[nH]c(=O)sc2/C=N/N=C(\[O-])c2cccnc2)c1,3,-16,19,-26,13,-3
CC1(C(=O)NS(=O)(=O)c2cccc(OC(F)F)c2)CCN1C(=O)C1CCCCC1 (centres undefined),5,x,x,4,x,x
N#Cc1nc(-c2ccc(OCc3ccccc3)cc2)oc1NCc1cccnc1,0,45*,61,6,54*,18
Cc1ccn2c(-c3csc(NCc4ccccc4)n3)c(C)nc2c1,8,43*,59,39,28,-10
CC(NC(=S)Nc1ccc(OC(F)F)c(Cl)c1)C(C)(C)C (centres undefined),9,38*,24,31,34*,11
CCNC(=O)CSc1nnc(-c2cccc(S(=O)(=O)N(CC)CC)c2)n1CCc1ccccc1,10,-10,10,1,-20,3
COc1ccc(OCC(=O)Nc2cc(S(=O)(=O)N3CCCC3)ccc2Cl)cc1,39*,x,x,61*,x,x
COc1ccc(NC(=O)c2ccc(S(=O)(=O)N(C)c3ccccc3)cc2)cc1S(=O)(=O)N1CCOCC1,4,x,x,28,x,x
CC1(C)CC(NS(=O)(=O)c2ccc(C(C)(C)C)cc2)CC(C)(C)N1,8,-8,5,-4,-2,-10
Cc1cc(N2CCN(S(=O)(=O)c3ccc(Cl)cc3)CC2)c2ccccc2n1,21,24,30,31,58*,-5
O=C(O)C1(Cc2nc3ccccc3[nH]2)CCCC1,1,2,-6,-1,-8,-3
Cc1cccc(-n2c(SCC(=O)N3CCCC3)nc3n[nH]c(C)c3c2=N)c1,5,12,36*,13,-28,-16
O=C(CSc1ccc(-c2ccc3c(c2)OCO3)nn1)Nc1nccs1,2,-19,28,10,-9,5
COc1ccc(-c2n(Cc3ccccc3)c3ccccc3[n+]2Cc2ccccc2)cc1,5,-17,16,-32,6,56*
CCCCCCCCNS(=O)(=O)CCNC1CC1,1,x,x,-2,x,x
Cc1cccc(NC(=O)COC(=O)c2c(-c3ccccc3)noc2C)c1,-2,x,x,1,x,x
O=C(COC(=O)c1cc[n+]([O-])cc1)Nc1ccc(SC(F)F)cc1,1,5,28,-7,-3,-13
COc1cccc(/C=C/C(=O)OCC(=O)c2c[nH]c3ccccc23)c1OC,11,-2,30,54*,2,4
CC(C)Oc1ccc(Nc2ncnc3ccccc23)cc1,1,-18,12,-2,-1,-10
CN1CCCCC(NC(=O)c2cccc(F)c2)C1=O (centres undefined),1,x,x,3,x,x
O=C(Nc1ccc(Nc2ccccc2)cc1)c1ccc(Cl)c([N+](=O)[O-])c1,5,-9,31,51*,14,-12
SMILES,TAAR1 agonist,OX1R antag-1,OX1R antag-2,TAAR1 antag,CHO parental Ca,GPR7 antag
COc1cccc(CC(=O)Nc2ccc(S(=O)(=O)Nc3nc(C)cc(C)n3)cc2)c1,4,-19,3,-5,4,-1
CCN1/C(=C/C=C/c2oc3ccc(-c4ccccc4)cc3[n+]2CC)Oc2ccc(-c3ccccc3)cc21,531*,105*,34,105*,101*,98*
Cc1ccc(N2C(=O)[C@@H]3[C@H](C2=O)[C@H]2C=CC=NN2[C@@H]3C(=O)Nc2ccccc2)cc1,1,-11,4,-7,-13,-13
Nc1nonc1-n1nnc(C(=O)N/N=C/c2ccccn2)c1CNc1ccccc1,16,0,50*,11,-21,-17
CC(NC(=O)CSc1nnc(-c2cccc(S(=O)(=O)N3CCCCC3)c2)o1)C12CC3CC(CC(C3)C1)C2 (centres undefined),-4,-57,0,22,-60,11
Cc1c(-c2nc(N)nc(Nc3ccccc3F)n2)oc2ccccc12,10,-5,39*,-8,-2,-2
Cc1ccccc1C(=O)N1CCN(c2ccccn2)CC1,6,-8,14,-8,-8,-8
CCc1cc(C(=O)NC2CCCc3c2cnn3-c2cccc(C)c2C)n(C)n1 (centres undefined),3,38,60*,14,62*,-2
CC(C)NS(=O)(=O)c1ccc(NC(=O)CCc2ccccc2)cc1,15,-11,8,-21,-14,-9
CC(C)Nc1nc(NC(C)(C)C)nc(Oc2ccc(=O)n(C)n2)n1,39*,0,11,-1,-16,-10
Cc1cccc(C)c1-n1c(SCC(=O)N2CC(=O)Nc3ccccc32)nc2ccccc2c1=O,12,-19,4,24,-26,16
C=CC[C@H](CC(=O)N[C@H](CO)Cc1ccccc1)C(=O)N[C@@H](COC(=O)[C@H](CC=C)CC(=O)OC(C)(C)C)Cc1c[nH]c2ccccc12,11,-16,4,60*,-17,x
Cc1ccc(-c2cc(C(=O)Nc3cccc(S(=O)(=O)N(C)C)c3)c3ccccc3n2)o1,29,-9,14,58*,3,0
CN(C)CCNc1ncnc2c1ncn2[C@H]1CN(Cc2ccc3c(c2)OCO3)C[C@@H](CO)O1,0,x,x,0,x,x
CCN(C(=O)CN1C(=O)c2ccc([N+](=O)[O-])cc2C1=O)C1CCCCC1,0,-12,56*,4,-4,-5
CCOC(=O)NC(=O)COC(=O)CCCc1nc2ccccc2s1,4,-1,23,-9,-7,12
Cc1c(NC(=O)c2ccc(C(=O)Nc3c(C)n(C)n(-c4ccccc4)c3=O)cc2)c(=O)n(-c2ccccc2)n1C,0,-24,-2,-18,-5,-19
CCOC(=O)C1C(C)=C(Nc2ccc(OC)cc2)C(=O)N1c1ccc(OC)cc1 (centres undefined),3,-12,5,9,-13,-4
C=CCN1C(=O)c2ccc(C(=O)N(C)CC(=O)Nc3c(C)cccc3C)cc2C1=O,1,-19,25,-8,-7,x
C=CCOc1nc2sc(C)c(C)c2c(=O)n1-c1ccccc1,0,x,x,-4,x,-8
O=c1c(O)c(-c2cccs2)oc2ccccc12,45*,19,24,27,49*,0
COc1ccc(NC(=O)c2cc(-c3ccc(C)c(C)c3O)n[nH]2)cc1Cl,5,0,50*,29,24,-21
CCC(O)C1CCN(C(=O)c2cc(COc3ccc4ncccc4c3)on2)CC1 (centres undefined),10,12,30,4,31*,13
Cc1cc(C)cc(NC(=O)c2ccc(Cn3nc(C)c(Cl)c3C)o2)c1,29,8,15,54*,-8,16
CCN(CC)c1ccc(/C=N/N2C(=O)c3ccccc3C2=O)c(O)c1,1,-6,9,17,-1,-7

# Source: PubChem (The Scripps Research Institute Molecular Screening Center)
